# pIC50: −log10 of the molar value. Activity calls are given as the source filed them. No cut-off for these calls is given here.
# Key:
# [1] = tested on: MOLT-4; assay: Cytotoxicity against human MOLT-4 cells assessed as reduction in cell viability incubated for 72 hrs by MTT assay; assay type: functional, cell-based; conditions: MOLT-4, 72 h
# [2] = tested on: Bel-7402; assay: Cytotoxicity against human Bel-7402 cells assessed as reduction in cell viability incubated for 72 hrs by MTT assay; assay type: functional, cell-based; conditions: Bel-7402, 72 h
# [3] = tested on: HL-60; assay: Cytotoxicity against human HL-60 cells assessed as reduction in cell viability incubated for 72 hrs by MTT assay; assay type: functional, cell-based; conditions: HL-60, 72 h
# [4] = tested on: A549; assay: Cytotoxicity against human A549 cells assessed as reduction in cell viability incubated for 72 hrs by MTT assay; assay type: functional, cell-based; conditions: A549, 72 h
# [5] = tested on: MDA-MB-231; assay: Antiinvasive activity against human MDA-MB-231 cells assessed as reduction in HGF-mediate cell invasion at 30 uM incubated for 24 hrs by fluorescence based assay relative to control; assay type: functional; design: scale not given: the % may be the effect or the level left
# In short: (§1)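 Cells starved 16 h in serum-free RPMI-1640, then 25,000 cells placed in rehydrated basement-membrane inserts. The bottom wells held 5% serum medium with test compound or DMSO vehicle, and invasion was induced with 40 ng/mL HGF. After 24 h at 37 °C, invaded cells were stained with calcein AM and read at ex 485/em 520 nm. Cell number came from a standard curve; triplicates.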
# [6] = tested on: SK-BR-3; assay: Antiproliferative activity against human SK-BR-3 cells expressing c-MET assessed as reduction in cell viability incubated for 72 hrs by MTT assay; assay type: functional, cell-based; conditions: SK-BR-3, 72 h
# In short: (§2)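 Cells plated at 1×10⁴/well (6 wells/group) in RPMI-1640 with 10% FBS and left to adhere overnight. They were then switched to serum-free RPMI-1640 with 40 ng/mL HGF as mitogen plus at least four compound concentrations, or DMSO vehicle (final ≤0.1%), for 72 h, refed every other day. MTT (1 mg/mL) was added for 4 h, formazan dissolved in DMSO, and A570 read. Cell number came from a standard curve, survival was expressed versus DMSO, and IC50 was fitted by nonlinear regression.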
# [7] = target: T1, Hepatocyte growth factor receptor (Homo sapiens, UniProt P08581); assay: Inhibition of recombinant human His-tagged c-MET expressed in baculovirus expression system assessed as reduction in c-MET phosphorylation at 10 uM using Tyr6 as substrate incubated for 1 hr by Z'-lyte assay relative to control
# In short: (§3)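 Cell-free Z′-LYTE Tyr6 assay with recombinant human wild-type or M1250T mutant c-Met kinase at 2500 ng/mL, plus 200 μM ATP, 4 μM Tyr6 peptide and inhibitor. Reaction ran 1 h at room temperature, followed by protease development for 1 h. Readout was the 445/520 nm emission ratio. IC50 from nonlinear regression of log concentration vs % phosphorylation; n=3/dose.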
# [8] = Antiproliferative activity against human MCF7-DOX cells expressing c-MET assessed as reduction in cell viability incubated for 72 hrs by MTT assay; assay type: functional, cell-based
# In short: (§4)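 MTT proliferation. Cells in exponential growth were seeded at 1×10⁴/well (6 wells/group) in RPMI-1640 with 10% FBS and left to adhere overnight. They were then switched to serum-free RPMI-1640 with 40 ng/mL HGF as mitogen plus test doses (at least four concentrations) or DMSO vehicle (≤0.1% final), refreshed every other day. After 72 h, 1 mg/mL MTT was added for 4 h, DMSO solubilized, A570 read. Cell number came from a standard curve, and IC50 was fitted by nonlinear regression of log concentration versus % survival.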
# [9] = tested on: MDA-MB-231; assay: Antiproliferative activity against human MDA-MB-231 cells expressing c-MET assessed as reduction in cell viability incubated for 72 hrs by MTT assay; assay type: functional, cell-based; conditions: MDA-MB-231, 72 h; in short: as §4
# [10] = tested on: MCF7; assay: Antiproliferative activity against human MCF7 cells expressing c-MET assessed as reduction in cell viability incubated for 72 hrs by MTT assay; assay type: functional, cell-based; conditions: MCF7, 72 h; in short: as §2
# [11] = tested on: BT-474; assay: Antiproliferative activity against human BT-474 cells expressing c-MET assessed as reduction in cell viability incubated for 72 hrs by MTT assay; assay type: functional, cell-based; conditions: BT-474, 72 h; in short: as §2
# [12] = target: T1, Hepatocyte growth factor receptor; assay: Inhibition of recombinant human His-tagged c-MET expressed in baculovirus expression system assessed as reduction in c-MET phosphorylation at 5 uM using Tyr6 as substrate incubated for 1 hr by Z'-lyte assay relative to control; in short: as §3
# [13] = tested on: MDA-MB-468; assay: Antiproliferative activity against human MDA-MB-468 cells expressing c-MET assessed as reduction in cell viability incubated for 72 hrs by MTT assay; assay type: functional, cell-based; conditions: MDA-MB-468, 72 h; in short: as §2
# [14] = tested on: MDA-MB-231; assay: Antiinvasive activity against human MDA-MB-231 cells assessed as reduction in HGF-mediate cell invasion at 15 uM incubated for 24 hrs by fluorescence based assay relative to control; assay type: functional; design: scale not given: the % may be the effect or the level left; in short: as §1
# [15] = Cytotoxicity against human MCF-10A cells assessed as cell viability at 20 uM incubated for 72 hrs by MTT assay; assay type: cell-based; conditions: read-out: Activity
# [16] = tested on: MDA-MB-231; assay: cells; conditions: Homo sapiens, MDA-MB-231, 24 h
# [17] = tested on: T47D; assay: Antiproliferative activity against human T47D cells assessed as reduction in cell viability incubated for 72 hrs by MTT assay; assay type: functional, cell-based
# In short: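 Cells plated at 1×10⁴/well in RPMI-1640 with 10% FBS and left to adhere overnight. They were then fed serum-free RPMI-1640 containing 40 ng/mL HGF and at least four compound concentrations, 6 wells/group, for 72 h, with medium renewed every other day. MTT 1 mg/mL for 4 h, formazan dissolved in DMSO, A570. Cell number came from a standard curve; IC50 from nonlinear regression of log concentration vs % survival relative to DMSO.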
# [18] = target: T1, Hepatocyte growth factor receptor; assay: Inhibition of recombinant human His-tagged c-MET expressed in baculovirus expression system assessed as reduction in c-MET phosphorylation using Tyr6 as substrate incubated for 1 hr by Z'-lyte assay; in short: as §3
# [19] = tested on: MDA-MB-231; assay: Cytotoxicity against human MDA-MB-231 cells assessed as reduction in cell viability at 50 uM incubated for 24 hrs by LDH assay relative to control; assay type: functional
# In short: (§5)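 MDA-MB-231 cells seeded at 3×10⁴/well and allowed to attach, then treated in triplicate in 5% serum medium for 24 h at 37 °C. Triton X-100 gave maximum release, and […]. Supernatant was reacted with NAD⁺, lactate, INT and diaphorase for 30 min at room temperature, then read at A490. % cytotoxicity was computed relative to spontaneous and maximum release.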
# [20] = tested on: MDA-MB-231; assay: Cytotoxicity against human MDA-MB-231 cells assessed as reduction in cell viability at 25 uM incubated for 24 hrs by LDH assay relative to control; assay type: functional; in short: as §5
# [21] = tested on: MDA-MB-231; assay: Reduction of c-MET expression level in human MDA-MB-231 cells at 15 to 30 uM incubated for 48 hrs by Western blot analysis; assay type: functional, cell-based; conditions: dose 15-30 µM
# In short: (§6)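 MDA-MB-231 cells seeded at 1×10⁶ per 100 mm dish and left overnight. Cells were treated with compound or DMSO in serum-free medium containing HGF 50 ng/mL for 48 h. RIPA lysates (30 μg protein) were run on SDS-PAGE and transferred to PVDF. Membranes were blocked in 5% BSA/TBST and probed overnight at 4 °C with primary antibodies, then HRP secondary; chemiluminescent detection.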
# [22] = tested on: MDA-MB-231; assay: Antiinvasive activity against human MDA-MB-231 cells assessed as reduction in HGF-mediate cell invasion at 4 uM incubated for 24 hrs by fluorescence based assay relative to control; assay type: functional; design: scale not given: the % may be the effect or the level left; in short: as §1
# [23] = tested on: MDA-MB-231; assay: Antitumor activity against GFP-tagged human MDA-MB-231 cells xenografted in athymic nude-Foxn1nu/Fox1+ mouse assessed as the reduction in tumor growth at 10 mg/kg, ip dosed 3 times per week for 3 weeks treatment started 14 days of post inoculation; assay type: functional; conditions: MDA-MB-231, ip, 504 h, read-out: TGI
# In short: (§7)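 Female athymic nude mice, 4–5 weeks old, received 1×10⁶ MDA-MB-231/GFP cells into the second mammary fat pad (orthotopic), n = 5/group. Dosing was 10 mg/kg i.p. 3×/week or DMSO/saline vehicle, starting on day 14 after inoculation. Tumor volume was taken as L/2 × W², with body weight and clinical signs monitored. Mice were killed on day 33 and tumors excised and weighed.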
# [24] = Cytotoxicity against human MCF-10A cells assessed as cell viability at 5 uM incubated for 72 hrs by MTT assay; assay type: cell-based; conditions: read-out: Activity
# [25] = tested on: MDA-MB-231; assay: Antiinvasive activity against human MDA-MB-231 cells assessed as reduction in HGF-induced cell invasion incubated for 24 hrs by fluorescence based assay; assay type: functional; in short: as §1
# [26] = target: T1, Hepatocyte growth factor receptor; assay: Inhibition of c-MET in human MDA-MB-231 cells assessed as reduction in c-MET phosphorylation level at 15 to 30 uM incubated for 48 hrs by Western blot analysis; assay type: cell-based; conditions: dose 15-30 µM; in short: as §6
# [27] = target: Hepatocyte growth factor receptor (Homo sapiens, UniProt P08581, M1250T); assay: Inhibition of recombinant human His-tagged c-MET M1250T mutant expressed in baculovirus expression system assessed as reduction in c-MET phosphorylation using Tyr6 as substrate incubated for 1 hr by Z'-lyte assay
# [28] = Cytotoxicity against human MCF-10A cells assessed as cell viability at 10 uM incubated for 72 hrs by MTT assay; assay type: cell-based; conditions: read-out: Activity
# [29] = tested on: MDA-MB-231; assay: Antiinvasive activity against human MDA-MB-231 cells assessed as reduction in HGF-mediate cell invasion at 8 uM incubated for 24 hrs by fluorescence based assay relative to control; assay type: functional; design: scale not given: the % may be the effect or the level left; in short: as §1
# [30] = Cytotoxicity against human MCF-10A cells assessed as cell viability at 30 uM incubated for 72 hrs by MTT assay; assay type: cell-based; conditions: read-out: Activity
# [31] = Toxicity in athymic nude-Foxn1nu/Fox1+ mouse assessed as effect on body weight at 10 mg/kg, ip dosed 3 times per week for 3 weeks treatment started 14 days of post inoculation; assay type: organism-based; conditions: in vivo, 504 h; in short: as §7
# T1 sequence (P08581 whole entry): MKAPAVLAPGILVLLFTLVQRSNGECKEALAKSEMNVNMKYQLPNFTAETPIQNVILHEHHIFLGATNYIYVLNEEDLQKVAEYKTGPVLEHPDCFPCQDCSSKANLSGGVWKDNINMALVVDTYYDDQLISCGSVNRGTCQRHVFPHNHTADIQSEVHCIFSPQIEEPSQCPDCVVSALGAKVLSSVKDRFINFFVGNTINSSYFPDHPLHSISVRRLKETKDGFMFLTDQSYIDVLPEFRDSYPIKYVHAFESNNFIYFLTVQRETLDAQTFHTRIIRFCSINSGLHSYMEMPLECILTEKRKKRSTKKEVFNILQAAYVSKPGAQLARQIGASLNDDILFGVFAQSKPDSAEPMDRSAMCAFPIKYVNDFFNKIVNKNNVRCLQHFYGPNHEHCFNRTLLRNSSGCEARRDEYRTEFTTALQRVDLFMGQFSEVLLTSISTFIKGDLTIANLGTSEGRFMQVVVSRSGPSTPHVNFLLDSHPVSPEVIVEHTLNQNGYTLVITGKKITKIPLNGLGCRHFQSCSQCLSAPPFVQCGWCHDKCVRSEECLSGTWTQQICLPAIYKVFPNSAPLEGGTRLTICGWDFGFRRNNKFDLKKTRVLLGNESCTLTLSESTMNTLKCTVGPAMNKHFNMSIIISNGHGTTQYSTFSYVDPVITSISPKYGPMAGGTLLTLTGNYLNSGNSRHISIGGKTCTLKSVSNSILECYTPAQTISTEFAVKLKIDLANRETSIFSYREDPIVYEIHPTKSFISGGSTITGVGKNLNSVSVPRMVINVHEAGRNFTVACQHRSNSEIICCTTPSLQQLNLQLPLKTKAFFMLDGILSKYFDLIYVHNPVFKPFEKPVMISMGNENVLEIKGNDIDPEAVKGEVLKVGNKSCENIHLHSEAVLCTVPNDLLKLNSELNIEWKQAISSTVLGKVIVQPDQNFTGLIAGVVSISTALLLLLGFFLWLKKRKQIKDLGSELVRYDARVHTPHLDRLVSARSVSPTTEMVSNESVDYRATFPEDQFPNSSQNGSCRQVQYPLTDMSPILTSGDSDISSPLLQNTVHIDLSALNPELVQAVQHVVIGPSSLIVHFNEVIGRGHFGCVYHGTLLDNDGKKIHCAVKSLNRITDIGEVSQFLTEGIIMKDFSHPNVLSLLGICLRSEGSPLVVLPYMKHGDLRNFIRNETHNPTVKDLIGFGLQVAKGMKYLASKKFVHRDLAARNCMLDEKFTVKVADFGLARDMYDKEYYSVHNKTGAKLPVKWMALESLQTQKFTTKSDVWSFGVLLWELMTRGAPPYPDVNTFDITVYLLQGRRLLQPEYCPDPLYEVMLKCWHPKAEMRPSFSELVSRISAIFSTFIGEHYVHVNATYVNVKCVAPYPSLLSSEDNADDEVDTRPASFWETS
# Chain of Hepatocyte growth factor receptor (Homo sapiens, UniProt P08581, M1250T) (P08581 whole entry M1250T): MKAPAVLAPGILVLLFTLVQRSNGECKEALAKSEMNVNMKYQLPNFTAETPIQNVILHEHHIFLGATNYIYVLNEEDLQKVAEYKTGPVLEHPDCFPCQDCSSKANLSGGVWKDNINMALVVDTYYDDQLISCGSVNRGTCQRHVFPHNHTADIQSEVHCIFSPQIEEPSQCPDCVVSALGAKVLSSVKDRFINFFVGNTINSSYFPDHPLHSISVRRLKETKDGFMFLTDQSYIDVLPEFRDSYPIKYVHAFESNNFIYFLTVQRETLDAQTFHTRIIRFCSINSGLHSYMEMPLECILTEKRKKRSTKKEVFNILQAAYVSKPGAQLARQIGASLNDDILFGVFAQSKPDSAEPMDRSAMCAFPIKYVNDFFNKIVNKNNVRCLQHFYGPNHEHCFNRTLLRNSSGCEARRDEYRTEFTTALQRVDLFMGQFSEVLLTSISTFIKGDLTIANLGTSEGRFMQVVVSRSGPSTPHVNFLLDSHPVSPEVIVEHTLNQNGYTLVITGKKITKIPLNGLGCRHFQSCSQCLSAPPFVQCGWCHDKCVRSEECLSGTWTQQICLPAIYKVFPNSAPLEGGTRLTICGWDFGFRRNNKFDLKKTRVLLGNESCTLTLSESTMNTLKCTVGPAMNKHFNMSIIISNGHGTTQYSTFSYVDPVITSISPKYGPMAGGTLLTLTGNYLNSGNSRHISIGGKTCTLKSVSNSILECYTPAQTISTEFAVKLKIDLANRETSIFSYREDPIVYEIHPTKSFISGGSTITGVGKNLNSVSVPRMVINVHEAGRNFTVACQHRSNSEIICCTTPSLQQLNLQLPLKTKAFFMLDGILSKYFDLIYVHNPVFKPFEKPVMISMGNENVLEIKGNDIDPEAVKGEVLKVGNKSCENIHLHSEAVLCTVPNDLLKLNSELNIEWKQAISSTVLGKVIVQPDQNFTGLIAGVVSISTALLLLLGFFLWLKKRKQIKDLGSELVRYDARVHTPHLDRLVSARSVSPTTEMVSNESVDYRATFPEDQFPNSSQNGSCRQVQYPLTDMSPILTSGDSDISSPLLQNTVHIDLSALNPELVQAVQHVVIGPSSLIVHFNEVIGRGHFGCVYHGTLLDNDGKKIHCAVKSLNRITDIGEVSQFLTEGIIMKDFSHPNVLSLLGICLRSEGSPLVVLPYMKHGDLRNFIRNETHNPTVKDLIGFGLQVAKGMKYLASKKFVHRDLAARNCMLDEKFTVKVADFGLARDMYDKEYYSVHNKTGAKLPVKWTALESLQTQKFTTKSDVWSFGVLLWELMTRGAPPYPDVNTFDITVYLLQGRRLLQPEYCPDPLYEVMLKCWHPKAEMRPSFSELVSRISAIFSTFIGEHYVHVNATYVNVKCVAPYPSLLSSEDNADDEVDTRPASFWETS
SMILES,pIC50 [3],pIC50 [4],Activity [5],pIC50 [6],inhibition [7],pIC50 [8],pIC50 [9],pIC50 [10],pIC50 [11],inhibition [12],pIC50 [13],Activity [14],"viability at 72 h, 20 µM [15]",also measured
C=CC(C)(C)[C@@]12C=C(O)C(=O)N3/C(=C/c4cn([C@H]5C[C@@]6(O)O[C@@H]7C[C@@]6(C)[C@]6(C[C@]8(C)CCC(C)(C)[C@@H]8[C@@H]76)[C@@H]5C)cn4)C(=O)N[C@]31N(OC)c1ccccc12,5.74,5.74,–,–,–,–,–,–,–,–,–,–,–,pIC50 [1]: 5.74; pIC50 [2]: 5.74
O=C1N[C@@H](Cc2c[nH]c3ccccc23)C(=O)N/C1=C/c1cnc[nH]1,–,–,83%,4.40,10.2%,4.62,4.50,4.40,4.40,0%,4.40,46.1%,–,–
C=CC(C)(C)[C@@]12C[C@H]3C(=O)N/C(=C/c4c[nH]cn4)C(=O)N3[C@@H]1Nc1ccccc12 [ROQUEFORTINE C],–,–,79.3%,4.63,59.7%,4.61,4.63,4.66,4.53,39.7%,4.54,47.6%,98.4%,–
C=CC(C)(C)[C@@]12C=C(O)C(=O)N3/C(=C/c4cnc[nH]4)C(=O)N[C@]31N(OC)c1ccccc12,5.13,4.70,–,5.55,88%,5.49,5.17,5.72,5.57,56.3%,5.05,–,74.4%,"pIC50 [16]: 5.74; pIC50 [17]: < 4.40; pIC50 [18]: 5.38; inhibition [18]: Dose-dependent effect; inhibition at 50 µM [19]: 9.4%; inhibition at 25 µM [20]: 2.5%; inhibition [21]: inactive; Activity [22]: 30.7%; inhibition in vivo at 10 mg/kg [23]: 65%; viability at 72 h, 5 µM [24]: 100%; Activity [25]: Dose-dependent effect; inhibition [26]: Active; pIC50 [27]: 5.68; viability at 72 h, 10 µM [28]: 98.8%; Activity [29]: 57.5%; viability at 72 h, 30 µM [30]: 48.9%; Activity [31]: Non-Toxic"

# From ChEMBL document CHEMBL4715690 (Bioorg Med Chem, 2016)
